The IC50 is the point on the concentration scale where inhibition reaches its midpoint. Low values mean greater potency, high ones weaker potency.

In one experiment the test system is SH-SY5Y. The experiment is described as follows: Cytotoxicity against human SH-SY5Y cells after 72 hrs by MTT assay. It is filed as functional, cell-based. Summed up: (§1)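 Cells grown at 37 °C in 5% CO₂/95% air, in RPMI-1640 or DMEM with 10% neonatal bovine serum or 10% FBS. Exposed to a concentration series for 72 h, then MTT added for a further 4 h at 37 °C. Formazan dissolved in DMSO and absorbance read at 570 and 630 nm. Triplicate wells in three independent experiments; IC50 calculated by dose-effect analysis.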
In general terms: Formazan colour is commonly taken as a measure of viable cells.

Experiment [1] deals with HCT-116. The experiment is described as follows: Cytotoxicity against human HCT116 cells after 72 hrs by MTT assay. Type of experiment: functional, cell-based. The conditions noted are these: HCT-116, 72 h. Put shortly:
as §1

The next experiment concerns DU-145. Nature of the experiment: Cytotoxicity against human DU145 cells after 72 hrs by MTT assay. The conditions noted are these: DU-145, 72 h. Type of experiment: functional, cell-based. Put shortly:
as §1

A further experiment deals with SGC-7901. The experiment is described as follows: Cytotoxicity against human SGC7901 cells after 72 hrs by MTT assay. It is filed as functional, cell-based. The conditions noted are these: SGC-7901, 72 h. Summed up:
as §1

Experiment [2] relates to HeLa. The experiment is described as follows: Cytotoxicity against human HeLa cells after 72 hrs by MTT assay. It is filed as functional, cell-based. Summed up:
as §1

Experiment [3] deals with HeLa. Nature of the experiment: Induction of apoptosis in human HeLa cells assessed as late apoptotic to necrotic at 5 uM after 48 hrs by annexinV-FITC/PI staining-based flow cytometry (reference value: 1.98%). It is filed as functional. Summed up:
(§2)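 After 48 h treatment, cells washed twice in cold PBS and resuspended in binding buffer at 1 × 10⁵ cells/mL. Stained with Annexin V-FITC and propidium iodide in the dark for 15 min at room temperature, then analysed by flow cytometry. Lower-right quadrant scored as early-mid apoptotic, upper-right as late apoptotic/necrotic. Experiments performed three times.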
(In flow cytometry, cells or beads pass a laser one at a time.)

The test system of experiment [4] is HeLa. Nature of the experiment: Cell cycle arrest in human HeLa cells assessed as decrease in S phase cells at 3.75 to 15 uM after 48 hrs by flow cytometry. It is filed as functional, cell-based. Summed up:
(§3)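 Cells exposed to test agent for 48 h, then harvested, washed twice in PBS and fixed in 75% ice-cold ethanol at least overnight. DNA content of 10,000 events analysed by flow cytometry, giving percentage of cells in each cycle phase versus vehicle control.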

Experiment [5] has as its system HeLa. The experiment is described as follows: Cell cycle arrest in human HeLa cells assessed as accumulation in G2/M phase after 48 hrs by flow cytometry. It is filed as functional, cell-based. Put shortly: as §3
The test system of experiment [6] is HeLa. The experiment is described as follows: Induction of apoptosis in human HeLa cells assessed as early to mid apoptotic cells at 5 uM after 48 hrs by annexinV-FITC/PI staining-based flow cytometry (reference value: 2.93%). Type of experiment: functional. Put shortly: as §2
Experiment [7] has as its system HeLa. The experiment is described as follows: Induction of apoptosis in human HeLa cells assessed as early to mid apoptotic cells at 10 uM after 48 hrs by annexinV-FITC/PI staining-based flow cytometry (reference value: 2.93%). It is filed as functional. Summed up:
as §2

Experiment [8] deals with HeLa. Nature of the experiment: Cell cycle arrest in human HeLa cells assessed as accumulation in G2/M phase at 15 uM after 48 hrs by flow cytometry relative to control. It is filed as functional. Summed up:
as §3

Experiment [9] has as its system HCT-116. Nature of the experiment: Induction of apoptosis in human HCT116 cells assessed as early to mid apoptotic cells at 2 uM after 48 hrs by annexinV-FITC/PI staining-based flow cytometry (reference value: 1.62%). Type of experiment: functional. Summed up: as §2
Experiment [10] relates to HCT-116. The experiment is described as follows: Induction of apoptosis in human HCT116 cells assessed as late apoptotic to necrotic cells at 8 uM after 48 hrs by annexinV-FITC/PI staining-based flow cytometry (reference value: 0.43%). It is filed as functional. Summed up: as §2
Experiment [11] relates to HCT-116. The experiment is described as follows: Cell cycle arrest in human HCT116 cells assessed as decrease in S phase cells at 2 to 8 uM after 48 hrs by flow cytometry. Type of experiment: functional, cell-based. Summed up: as §3
The test system of experiment [12] is HCT-116. Nature of the experiment: Cell cycle arrest in human HCT116 cells assessed as accumulation in G2/M phase after 48 hrs by flow cytometry. Type of experiment: functional, cell-based. Put shortly: as §3
Experiment [13] relates to HCT-116. The experiment is described as follows: Cell cycle arrest in human HCT116 cells assessed as accumulation in G2/M phase at 8 uM after 48 hrs by flow cytometry relative to control. It is filed as functional. Put shortly: as §3
In experiment [14] the test system is HCT-116. Nature of the experiment: Induction of apoptosis in human HCT116 cells assessed as late apoptotic to necrotic cells at 2 uM after 48 hrs by annexinV-FITC/PI staining-based flow cytometry (reference value: 0.43%). Type of experiment: functional. Summed up:
as §2

Experiment [15] deals with HCT-116. Nature of the experiment: Induction of apoptosis in human HCT116 cells assessed as early to mid apoptotic cells at 8 uM after 48 hrs by annexinV-FITC/PI staining-based flow cytometry (reference value: 1.62%). Type of experiment: functional. Put shortly:
as §2

Activity calls are given as the source filed them. No cut-off for these calls is given here.

Take `CCCCOc1ccc2c(=O)c(-c3ccc(OC)c(N(CCCl)CCCl)c3)coc2c1`: the half-maximal inhibitory concentration (IC50) was found to be 16.3 µM in the experiment on SH-SY5Y; 17.1 µM with HCT-116 [1]; 8.28 µM in the experiment with DU-145; 11.8 µM in the experiment with SGC-7901; 11.8 µM with HeLa [2].

Consider `C=CCOc1ccc2c(=O)c(-c3ccc(OC)c(N(CCCl)CCCl)c3)coc2c1`, for which the half-inhibitory concentration (IC50) with SH-SY5Y amounted to 4.51 µM; in the experiment with HCT-116 [1], 7.54 µM; in the experiment with DU-145 it was 15.4 µM; in the experiment with SGC-7901, 10.2 µM; in the experiment on HeLa [2], 9.22 µM.

For the compound `COc1ccc(-c2coc3cc(OCCC(C)C)ccc3c2=O)cc1N(CCCl)CCCl`, the IC50 came to 10.4 µM in the experiment on SH-SY5Y; 7.67 µM in the experiment with HCT-116 [1]; 6.6 µM in the experiment with DU-145; 9.47 µM in the experiment on SGC-7901; 9.81 µM in the experiment on HeLa [2].

As to `COc1ccc(-c2coc3cc(OCc4ccc(C)cc4)ccc3c2=O)cc1N(CCCl)CCCl`, the IC50 in the experiment with SH-SY5Y turned out to be 49.9 µM; in the experiment with HCT-116 [1] it was 9.41 µM; in the experiment on DU-145, 18.8 µM; in the experiment with SGC-7901, 7.73 µM; in the experiment on HeLa [2], 12.6 µM.

Regarding `CCC(C)Oc1ccc2c(=O)c(-c3ccc(OC)c(N(CCCl)CCCl)c3)coc2c1` (stereo not drawn), the IC50 turned out to be 3.58 µM in the experiment with SH-SY5Y; 20.2 µM in the experiment on HCT-116 [1]; 28.8 µM in the experiment with DU-145; 47.5 µM in the experiment with SGC-7901; 18.9 µM with HeLa [2].

`CCCOc1ccc2c(=O)c(-c3ccc(OC)c(N(CCCl)CCCl)c3)coc2c1`: the half-maximal inhibitory concentration (IC50) in the experiment on SH-SY5Y is 7.89 µM; in the experiment on HCT-116 [1] it was 15.2 µM; with DU-145, 28.8 µM; with SGC-7901, greater than 100 µM; in the experiment on HeLa [2], 12.8 µM.

As to `COc1ccc(-c2coc3cc(OC4CCCCCC4)ccc3c2=O)cc1N(CCCl)CCCl`, the IC50 with SH-SY5Y is 2.08 µM; in the experiment with HCT-116 [1], 5.72 µM; with DU-145, 10.1 µM; in the experiment on SGC-7901, 14.3 µM; in the experiment with HeLa [2] it was 8.85 µM.

In the case of `COc1ccc(-c2coc3cc(O)ccc3c2=O)cc1N(CCCl)CCCl`, the IC50 with SH-SY5Y is 2.7 µM; with HCT-116 [1], 4.1 µM; in the experiment on DU-145, 22.6 µM; in the experiment with SGC-7901, 8.2 µM; in the experiment on HeLa [2], 56.3 µM.

Turning to `COc1ccc(-c2coc3cc(OCCc4ccccc4)ccc3c2=O)cc1N(CCCl)CCCl`, the IC50 turned out to be 3.84 µM with SH-SY5Y; 8.05 µM with HCT-116 [1]; 7.57 µM in the experiment with DU-145; 11 µM with SGC-7901; 17.8 µM with HeLa [2].

Regarding `COc1ccc(-c2coc3cc(O)ccc3c2=O)cc1` [FORMONONETIN], the IC50 was greater than 100 µM in the experiment with SH-SY5Y; 61 µM with HCT-116 [1]; greater than 100 µM in the experiment on DU-145; 2.17 µM in the experiment on SGC-7901; 8.51 µM in the experiment on HeLa [2].

Take `COc1ccc(-c2coc3cc(OC4CCCC4)ccc3c2=O)cc1N(CCCl)CCCl`: the IC50 worked out at 5.13 µM with SH-SY5Y; 8.75 µM in the experiment on HCT-116 [1]; 11.1 µM with DU-145; 15.2 µM in the experiment with SGC-7901; 19.3 µM in the experiment on HeLa [2].

Take `COc1ccc(-c2coc3cc(OC4CCCCC4)ccc3c2=O)cc1N(CCCl)CCCl`: the Activity in the experiment with HeLa [3] is 3.27%; in the experiment with HeLa [5], “Dose-dependent effect”; with HeLa [6] it was 3.06%; in the experiment on HeLa [7], 8.83%; with HeLa [8], 21.33%. Besides, the result in the experiment with HeLa [4] was Active. The IC50 was determined as 4.44 µM with SH-SY5Y; 6.54 µM in the experiment with HCT-116 [1]; 11.2 µM in the experiment with DU-145; 15.8 µM in the experiment on SGC-7901; 8.29 µM in the experiment on HeLa [2].

With `C=C(C)COc1ccc2c(=O)c(-c3ccc(OC)c(N(CCCl)CCCl)c3)coc2c1`, the IC50 with SH-SY5Y was 10.8 µM; with HCT-116 [1] it was 14.6 µM; in the experiment on DU-145 it was 15.6 µM; with SGC-7901 it was 15.4 µM; with HeLa [2] it was 18.3 µM.

Take `CCOc1ccc2c(=O)c(-c3ccc(OC)c(N(CCCl)CCCl)c3)coc2c1`: the IC50 was 11.9 µM in the experiment with SH-SY5Y; 8.47 µM in the experiment on HCT-116 [1]; 23.9 µM with DU-145; 13 µM in the experiment with SGC-7901; 10.7 µM in the experiment on HeLa [2].

As to `COc1ccc(-c2coc3cc(OCc4ccccc4)ccc3c2=O)cc1N(CCCl)CCCl`, the half-maximal inhibitory concentration (IC50) came to 11.4 µM with SH-SY5Y; 4.97 µM in the experiment on HCT-116 [1]; 26.5 µM in the experiment with DU-145; 18.8 µM in the experiment on SGC-7901; 16.4 µM with HeLa [2].

Take `COc1ccc(-c2coc3cc(OC(C)C)ccc3c2=O)cc1N(CCCl)CCCl`: the IC50 in the experiment on SH-SY5Y is 2.17 µM; with HCT-116 [1], 3.8 µM; in the experiment with DU-145, 19.5 µM; with SGC-7901, 9.21 µM; in the experiment on HeLa [2] it was 12.5 µM. Besides, the Activity in the experiment on HCT-116 [9] was 9.95%; in the experiment with HCT-116 [10] it was 43.72%; in the experiment on HCT-116 [12] it was “Dose-dependent effect”; with HCT-116 [13] it was 24.84%; in the experiment with HCT-116 [14], 0.38%; with HCT-116 [15], 38.1%. Moreover, the result with HCT-116 [11] was Active.

With `N[C@@H](Cc1ccc(N(CCCl)CCCl)cc1)C(=O)O` [MELPHALAN], the IC50 worked out at 5.5 µM with SH-SY5Y; 20.9 µM in the experiment on HCT-116 [1]; 96.3 µM in the experiment on DU-145; 51 µM with SGC-7901; 24 µM with HeLa [2].

In the case of `COc1ccc(-c2coc3cc(OCC=C(C)C)ccc3c2=O)cc1N(CCCl)CCCl`, the IC50 in the experiment with SH-SY5Y worked out at 5.25 µM; with HCT-116 [1], 13.8 µM; in the experiment with DU-145 it was 12.2 µM; in the experiment with SGC-7901 it was 19.8 µM; with HeLa [2], 18 µM.

The values above are taken from ChEMBL document CHEMBL2040740, “Synthesis and antitumor activity of formononetin nitrogen mustard derivatives” (Eur J Med Chem, 2012).
